Reference: ChEMBL document CHEMBL1135498, “Pyrazole urea-based inhibitors of p38 MAP kinase: from lead compound to clinical candidate” (J Med Chem, 2002)
Activity calls are given as the source filed them. The rule behind the calls is not given here.

Experiments:
[1] = Plasma level of compound was measured after 90 min post dose in mouse.; format: ADME, organism-based; conditions: read-out: Plasma level
Outline: (§1)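 Female Balb/c mice (~20 g) received compound or vehicle orally in cremophor about 30 min before an i.v. challenge of E. coli 0111:B4 LPS (1.0 μg/mouse) plus D-gal (50 mg/kg) in pyrogen-free saline. One hour after challenge, the mice were bled by cardiac puncture. Serum TNF-α was measured by ELISA in duplicate, and compound levels by HPLC.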

Mus musculus [2] = test: In vivo inhibition of LPS-stimulated TNF-alpha in mouse at 100 mg/kg peroral dose; format: functional; conditions: route oral
Outline: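 Female Balb/c mice (~20 g) dosed orally in cremophor ~30 min before iv LPS (E. coli 0111:B4, 1.0 μg/mouse) plus D-gal (50 mg/kg) in pyrogen-free saline. Blood taken by cardiac puncture 1 h after challenge; serum TNF-α by ELISA in duplicate; serum compound levels by HPLC.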

Mus musculus [3] = test: In vivo inhibition of LPS-stimulated TNF-alpha in mouse at 100 mg/kg peroral dose; NS = Not significant.; format: functional, organism-based; set-up: dose 100 mg/kg; outline: as §1
MAP kinase p38 = MAP kinase p38 (Homo sapiens, UniProt O15264+Q15759+Q16539+P53778); test: Binding affinity against human Mitogen-activated protein kinase p38; format: protein assay
Outline: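 Inhibitor at two concentrations (typically 1 and 0.1 μM, verified by HPLC); 60 min room temperature; excitation 332 nm, emission 420 nm. Duplicates; all points fit to equilibrium binding equation for Kd.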

[4] = Plasma level of compound was measured after 90 min post dose in mouse; format: ADME, organism-based; conditions: read-out: Plasma level; outline: as §1
[5] = molecular target: Receptor tyrosine-protein kinase erbB-2 (Homo sapiens, UniProt P04626); test: Selectivity against HER2 kinase
[6] = Plasma clearance was measured after intravenous dosing at 1 mg/kg in male cynomolgus monkey (70% PEG400); format: ADME, organism-based, Macaca fascicularis; set-up: dose 1 mg/kg, route intravenous
[7] = Vss was measured after intravenous dosing at 1 mg/kg in female BALB/c mice(70% PEG400); format: ADME, organism-based; set-up: dose 1 mg/kg, route intravenous; conditions: mouse, in vivo, read-out: Vss
[8] = Bioavailability was measured after oral dosing at 10 mg/kg in male cynomolgus monkey (100% PEG400); format: ADME, organism-based, Macaca fascicularis; conditions: in vivo, read-out: Bioavailabiility
[9] = Bioavailability was measured after oral dosing at 10 mg/kg in female BALB/c mice(100% PEG400); format: ADME, organism-based; conditions: mouse, in vivo, read-out: Bioavailabiility
[10] = Vss was measured after intravenous dosing at 1 mg/kg in male cynomolgus monkey (70% PEG400); format: ADME, organism-based, Macaca fascicularis; set-up: dose 1 mg/kg, route intravenous; conditions: in vivo, read-out: Vss
[11] = Maximum time (Tmax) was measured after oral dosing at 10 mg/kg in male cynomolgus monkey (100% PEG400); format: ADME, organism-based, Macaca fascicularis; set-up: dose 10 mg/kg, route oral; conditions: in vivo
[12] = Maximum conc. (Cmax) was measured after oral dosing at 10 mg/kg in male cynomolgus monkey (100% PEG400); format: ADME, organism-based, Macaca fascicularis; set-up: dose 10 mg/kg, route oral; conditions: in vivo
[13] = Plasma clearance (CL) was measured after intravenous dosing at 1 mg/kg in female BALB/c mice(70% PEG400); format: ADME, organism-based; set-up: dose 1 mg/kg, route intravenous; conditions: mouse
[14] = Maximum time (Tmax) was measured after oral dosing at 10 mg/kg in female BALB/c mice(100% PEG400); format: ADME, organism-based; set-up: dose 10 mg/kg, route oral; conditions: mouse, in vivo
[15] = Half life was measured after intravenous dosing at 1 mg/kg in female BALB/c mice(70% PEG400); format: ADME, organism-based; set-up: dose 1 mg/kg, route intravenous; conditions: mouse, in vivo
[16] = Selectivity against Protein kinase C alpha, Protein kinase C beta, Protein kinase C gamma
[17] = Half-life was measured after intravenous dosing at 1 mg/kg in male cynomolgus monkey (70% PEG400); format: ADME, organism-based, Macaca fascicularis; set-up: dose 1 mg/kg, route intravenous; conditions: in vivo
[18] = molecular target: cAMP-dependent protein kinase (PKA) (Homo sapiens, UniProt P22694+P17612+P22612); test: Selectivity against Protein kinase A (PKA); format: protein assay
[19] = Maximum plasma conc. was measured after oral dosing at 10 mg/kg in female BALB/c mice(100% PEG400); format: ADME, organism-based; set-up: dose 10 mg/kg, route oral; conditions: mouse

Sequence of Receptor tyrosine-protein kinase erbB-2 (P04626 whole entry): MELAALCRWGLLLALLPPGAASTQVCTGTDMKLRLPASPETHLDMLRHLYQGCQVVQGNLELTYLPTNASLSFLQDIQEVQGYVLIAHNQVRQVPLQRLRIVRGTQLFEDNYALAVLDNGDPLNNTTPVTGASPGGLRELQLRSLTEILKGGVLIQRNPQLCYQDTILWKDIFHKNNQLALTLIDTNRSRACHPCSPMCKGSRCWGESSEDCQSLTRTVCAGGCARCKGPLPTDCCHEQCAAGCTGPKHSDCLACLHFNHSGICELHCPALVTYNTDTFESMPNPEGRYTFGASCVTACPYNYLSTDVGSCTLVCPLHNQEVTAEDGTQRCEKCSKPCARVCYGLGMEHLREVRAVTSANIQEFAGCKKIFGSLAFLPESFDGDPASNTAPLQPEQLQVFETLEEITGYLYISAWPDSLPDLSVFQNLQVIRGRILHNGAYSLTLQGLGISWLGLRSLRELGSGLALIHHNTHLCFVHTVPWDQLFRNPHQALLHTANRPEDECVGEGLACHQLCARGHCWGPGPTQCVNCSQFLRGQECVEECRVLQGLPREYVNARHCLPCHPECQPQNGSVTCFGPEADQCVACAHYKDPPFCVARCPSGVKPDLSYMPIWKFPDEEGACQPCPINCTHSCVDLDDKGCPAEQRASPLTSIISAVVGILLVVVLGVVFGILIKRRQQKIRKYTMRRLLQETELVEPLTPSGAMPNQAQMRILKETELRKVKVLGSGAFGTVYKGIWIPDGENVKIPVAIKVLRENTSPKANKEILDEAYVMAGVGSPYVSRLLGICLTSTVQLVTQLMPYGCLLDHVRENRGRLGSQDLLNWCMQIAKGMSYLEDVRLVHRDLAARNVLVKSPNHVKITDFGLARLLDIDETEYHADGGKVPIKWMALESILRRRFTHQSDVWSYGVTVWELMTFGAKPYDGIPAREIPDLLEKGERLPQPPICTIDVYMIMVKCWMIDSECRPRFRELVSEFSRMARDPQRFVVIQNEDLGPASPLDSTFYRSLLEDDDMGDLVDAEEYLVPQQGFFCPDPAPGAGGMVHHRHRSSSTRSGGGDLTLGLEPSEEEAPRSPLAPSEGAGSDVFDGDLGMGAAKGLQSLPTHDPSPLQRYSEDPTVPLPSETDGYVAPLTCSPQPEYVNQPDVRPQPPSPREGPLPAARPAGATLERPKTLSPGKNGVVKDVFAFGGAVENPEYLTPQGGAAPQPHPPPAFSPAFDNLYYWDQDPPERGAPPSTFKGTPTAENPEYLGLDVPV

## Cc1ccc(-n2nc(C(C)(C)C)cc2NC(=O)Nc2ccccc2F)cc1
[1]
  concentration at 1.5 h: 51000 ng/mL
Mus musculus [2]
  inhibition in vivo at 100 mg/kg: 90%

## CC(C)(C)c1cc(NC(=O)Nc2ccccc2)n(-c2ccccc2)n1
[1]
  concentration at 1.5 h: 100 ng/mL
Mus musculus [3]
  NS: inactive

## Cc1ccc(-n2nc(C(C)(C)C)cc2NC(=O)Nc2cccc3ccccc23)cc1
MAP kinase p38
  Kd: 0.001 µM

## Cc1ccc(-n2nc(C(C)(C)C)cc2NC(=O)Nc2ccccc2)cc1
[4]
  concentration at 1.5 h: 11000 ng/mL
Mus musculus [2]
  inhibition in vivo at 100 mg/kg: 67%

## Cc1ccc(-n2nc(C(C)(C)C)cc2NC(=O)Nc2ccc(OCCN3CCOCC3)c3ccccc23)cc1 [DORAMAPIMOD]
[5]
  IC50: > 20 µM
[6]
  clearance: 14.4 mL/min/kg
[7]
  Vd: 0.07 L/kg
[8]
  bioavailability: 80%
[9]
  bioavailability: 23%
[10]
  Vd: 1.9 L/kg
[11]
  Tmax: 3 h
[12]
  Cmax: 1700 ng/mL
[13]
  clearance: 0.33 mL/min/kg
[14]
  Tmax: 1 h
[15]
  half-life: 2.6 h
[16]
  IC50: > 20 µM
[17]
  half-life: 1.6 h
[18]
  IC50: > 20 µM
[19]
  Cmax: 27000 ng/mL
